Assay [1] relates to CHO. Nature of the assay: Compound was evaluated for the blockade of [Pro]SP-induced cAMP formation in CHO cells. It is filed as functional, cell-based. The note with it: Cricetulus griseus, read-out: pA2 (converted). In outline: (§1)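 Intact CHO cells transfected with the human NK-1 receptor. Antagonist inhibition of agonist-stimulated cAMP formation is reported as pA2, or as pKB for uncompetitive antagonism.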
On the technique in general: Changes in cAMP serve as a functional read-out for many G protein-coupled receptors.

Another assay deals with Substance-P receptor (Homo sapiens, UniProt P25103). Nature of the assay: Compound was evaluated for affinity towards human tachykinin NK-1 receptor expressed in CHO cells. The assay is classed as cell-based.
Assay [2] has as its system CHO. Nature of the assay: Compound was evaluated for the blockade of [Pro]SP-induced IPs hydrolysis in CHO cells. The assay is classed as functional, cell-based. The note with it: Cricetulus griseus, read-out: pA2 (converted). In outline: (§2)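 Intact CHO cells transfected with the human tachykinin NK-1 receptor. Antagonism of agonist-stimulated phosphoinositide (IP) hydrolysis is expressed as pA2, or as pKB where antagonism was uncompetitive.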

The test system of assay [3] is CHO. Nature of the assay: Compound was evaluated for the blockade of NKA-induced (neurokinin A) IPs hydrolysis in CHO cells. The assay is classed as functional, cell-based. The note with it: Cricetulus griseus, read-out: pA2 (converted). In outline:
as §2

The subject of assay [4] is CHO. Nature of the assay: Compound was evaluated for the inhibition of cAMP formation on intact CHO cells expressing the human tachykinin NK-1 receptor. It is filed as functional, cell-based. As to conditions: Cricetulus griseus. In outline:
as §1

For assay [5], the system named is CHO. Nature of the assay: Compound was evaluated for the inhibition of IPs hydrolysis on intact CHO cells expressing the human tachykinin NK-1 receptor. It is filed as functional, cell-based. The note with it: Cricetulus griseus. In outline:
as §2

Starred links: 1 amine or outer side, 2 acyl side, 3 side chain; linkers in the order of their positions; H or OH if unused. Non-standard residues stand in square brackets, D forms with d. Residues, ends and D or L forms follow the SMILES beside them. X1 = O=C([C@@H]1C(Cc2ccccc2)CCN1[*:1])[*:2]; NMeF = CN[C@@H](Cc1ccccc1)C(=O)O

Substance-P receptor, sequence (P25103 whole entry): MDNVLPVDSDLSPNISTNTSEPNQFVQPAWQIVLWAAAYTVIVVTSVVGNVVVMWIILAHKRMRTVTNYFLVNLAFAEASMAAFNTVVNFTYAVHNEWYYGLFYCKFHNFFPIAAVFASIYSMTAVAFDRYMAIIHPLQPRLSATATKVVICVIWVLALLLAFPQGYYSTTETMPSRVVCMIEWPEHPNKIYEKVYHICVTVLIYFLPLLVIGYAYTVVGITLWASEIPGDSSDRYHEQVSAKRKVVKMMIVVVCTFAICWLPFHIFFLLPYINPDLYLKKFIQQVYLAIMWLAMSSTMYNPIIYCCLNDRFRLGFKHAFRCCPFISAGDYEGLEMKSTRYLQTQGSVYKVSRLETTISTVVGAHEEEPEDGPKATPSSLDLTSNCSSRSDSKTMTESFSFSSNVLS

Usually Ki stands for the dissociation constant of the complex between target and ligand, obtained from inhibition or displacement. A lower Ki goes with a stronger hold on the target. Take `NCCCC[C@H](NC(=O)[C@@H]1CCCN1C(=O)[C@@H](N)CCCN=C(N)N)C(=O)N1CCC[C@H]1C(=O)N[C@@H](CCC(N)=O)C(=O)N[C@@H](CCC(N)=O)C(=O)N[C@@H](Cc1ccccc1)C(=O)N[C@@H](Cc1ccccc1)C(=O)N1CCC[C@H]1C(=O)N1CCC(Cc2ccccc2)[C@H]1C(=O)N[C@@H](Cc1c[nH]c2ccccc12)C(N)=O` (some centres not stated) (H-RPKPQQFFP[X1]W-NH2): the Kb with CHO [1] is 0.0182 µM; in the assay with CHO [2], 0.0251 µM; with CHO [3], 0.01 µM. The molecule further returned a Ki at Substance-P receptor of 0.079 µM.

A word on the EC50: it is the concentration needed to bring the measured effect to its halfway point. High values mean a less potent agent, low ones a more potent agent. Consider `CSCC[C@H](NC(=O)[C@H](CC(C)C)NC(=O)CNC(=O)[C@@H](NC(=O)[C@H](Cc1ccccc1)NC(=O)[C@H](CO)NC(=O)[C@H](CC(=O)O)NC(=O)[C@@H](NC(=O)[C@H](CCCCN)NC(=O)[C@@H](N)Cc1c[nH]cn1)[C@@H](C)O)C(C)C)C(N)=O` [NEUROKININ A], for which the figures for the EC50 in the assay with CHO [4] and in the assay with CHO [5] were 1.24 µM and 0.008 µM, respectively.

Take `CC(C)C[C@@H](C(=O)N[C@@H](Cc1c[nH]c2ccccc12)C(N)=O)N1CC[C@@]2(CCCN2C(=O)[C@H](Cc2ccc(O)cc2)NC(=O)[C@H](Cc2ccccc2)NC(=O)[C@H](CCCCN)NC(=O)[C@H](CC(N)=O)NC(=O)[C@@H]2CCCN2C(=O)[C@H](CC(=O)O)NC(=O)[C@H](C)NC(=O)[C@@H]2CCC(=O)N2)C1=O`: the Kb with CHO [1] is 0.0158 µM; with CHO [2], 0.0631 µM; in the assay with CHO [3], 0.0126 µM. Further, at Substance-P receptor, the affinity, expressed as Ki, was 0.056 µM.

For `CN(C(=O)[C@@H]1CCCN1C(=O)[C@H](Cc1ccccc1)NC(=O)[C@H](Cc1ccccc1)NC(=O)[C@H](CCC(N)=O)NC(=O)[C@H](CCC(N)=O)NC(=O)[C@@H]1CCCN1C(=O)[C@H](CCCCN)NC(=O)[C@@H]1CCCN1C(=O)[C@@H](N)CCCN=C(N)N)[C@@H](Cc1ccccc1)C(=O)N[C@@H](Cc1c[nH]c2ccccc12)C(N)=O` (H-RPKPQQFFP[NMeF]W-NH2), the values for the Kb with CHO [1], in the assay on CHO [2] and in the assay with CHO [3] were 0.115 µM, 0.347 µM and 0.398 µM, respectively. For the same molecule, the inhibition constant Ki on Substance-P receptor was determined as 0.11 µM.

For `CSCC[C@H](NC(=O)[C@H](CC(C)C)NC(=O)[C@@H]1CCCN1C(=O)[C@H](Cc1ccccc1)NC(=O)[C@H](Cc1ccccc1)NC(=O)[C@H](CCC(N)=O)NC(=O)[C@H](CCC(N)=O)NC(=O)[C@@H]1CCCN1C(=O)[C@H](CCCCN)NC(=O)[C@@H]1CCCN1C(=O)[C@@H](N)CCCN=C(N)N)C(N)=O`, the EC50 with CHO [4] is 0.01 µM; with CHO [5], 0.0012 µM. Moreover, at Substance-P receptor, the inhibition constant (Ki) is 0.0011 µM.

(Values after ChEMBL document CHEMBL1130821 (Bioorg Med Chem Lett, 1998).)
